Rows were chosen to be rich in hits. Some 4.6% of all compounds tested hit in one or more screens of this group.
NALP1 inh: NALP1 inhibition; 280,000 tested, 0.61% active; S. cerevisiae NALP1/ASC/caspase-1 growth, X-gal OD620, 72 h; inhibition, % at 10 µM; AID 2071; in the data active = inhibition mostly above about 24%, no sharp cut-off; inactive = mostly below about 32%
PolyA inhibitor: blocks polyadenylation in yeast reporter cells. 300,000 tested, 0.02% active. S. cerevisiae SKY197-pL101 polyadenylation reporter, beta-gal luminescence; efflux-impaired pdr1/pdr3 knockout yeast; score 100 = 6 SD above DMSO. activity score, % at 12 µM;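 active = lowest replicate activity score at least 50, where 100 means six control SD above control mean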;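 also: yeast exposed to compound for 9 h at 30 °C; higher score means more reporter readthrough which indicates perturbed polyadenylation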
NALP3 yeast inh: NALP3 inhibition in yeast; Yeast reconstituted NLRP3/ASC/caspase-1, beta-gal luminescence, 24 h; inhibition, % at 10 µM; 330,000 tested, 0.39% active; AID 2825;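 active = inhibition of 50% or more; inactive = inhibition below 50%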;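 also: plate controls were induced DMSO wells for no effect and uninduced yeast grown without galactose for full effect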
Arr AP2 block: human beta-arrestin and AP2 interaction inhibition; inhibition, % at 10 µM; 340,000 tested, 0.31% active; FITC-arrestin peptide / GST-AP2 beads, flow cytometry; AP2 beta2 appendage carries R879A mutation; AID 504490;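 active = inhibition above a set limit, near 3 SD of compounds lacking own fluorescence, cut at about 54% in these data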;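 also: plate controls were DMSO wells for no effect and 5 µM unlabelled arrestin peptide for full effect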
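System: GST-tagged AP2 beta2-adaptin appendage (R879A) on 4 µm glutathione beads / Reagent: FITC-arrestin peptide, 50 nM / Detection: HyperCyt-sampled flow cytometry, FL1 channel, ex 488/em 535 nm / Timing: 12 min plus 1 h, RT / Buffer or medium: PBS plus Tween 20 (0.05%) and BSA (0.1%)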
ALR H2O2 inh: human ALR oxidase inhibition via reduced H2O2 | 290,000 tested, 3.8% active | AID 485317 | inhibition, % (concentration not given with the values) | purified ALR, DTT oxidation, H2O2 HRP-luminol luminescence;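 active = mean replicate inhibition above about 79%, with every replicate also reaching it, limit read from the data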
DSG3 Ab inh: inhibitors of pemphigus antibody binding to human desmoglein-3; binding (percent of control), % at 10 µM; 310,000 tested, 0.48% active; AID 588358; DSG3-coupled beads, scFv-anti-DSG3-GFP binding, flow cytometry; hits give low values; P32926;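 active = binding more than 3 SD below its plate's average and above zero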;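 also: hits lower antibody fragment binding to DSG3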
Target sequence (P32926 whole entry, looked up, the tested form may be a part): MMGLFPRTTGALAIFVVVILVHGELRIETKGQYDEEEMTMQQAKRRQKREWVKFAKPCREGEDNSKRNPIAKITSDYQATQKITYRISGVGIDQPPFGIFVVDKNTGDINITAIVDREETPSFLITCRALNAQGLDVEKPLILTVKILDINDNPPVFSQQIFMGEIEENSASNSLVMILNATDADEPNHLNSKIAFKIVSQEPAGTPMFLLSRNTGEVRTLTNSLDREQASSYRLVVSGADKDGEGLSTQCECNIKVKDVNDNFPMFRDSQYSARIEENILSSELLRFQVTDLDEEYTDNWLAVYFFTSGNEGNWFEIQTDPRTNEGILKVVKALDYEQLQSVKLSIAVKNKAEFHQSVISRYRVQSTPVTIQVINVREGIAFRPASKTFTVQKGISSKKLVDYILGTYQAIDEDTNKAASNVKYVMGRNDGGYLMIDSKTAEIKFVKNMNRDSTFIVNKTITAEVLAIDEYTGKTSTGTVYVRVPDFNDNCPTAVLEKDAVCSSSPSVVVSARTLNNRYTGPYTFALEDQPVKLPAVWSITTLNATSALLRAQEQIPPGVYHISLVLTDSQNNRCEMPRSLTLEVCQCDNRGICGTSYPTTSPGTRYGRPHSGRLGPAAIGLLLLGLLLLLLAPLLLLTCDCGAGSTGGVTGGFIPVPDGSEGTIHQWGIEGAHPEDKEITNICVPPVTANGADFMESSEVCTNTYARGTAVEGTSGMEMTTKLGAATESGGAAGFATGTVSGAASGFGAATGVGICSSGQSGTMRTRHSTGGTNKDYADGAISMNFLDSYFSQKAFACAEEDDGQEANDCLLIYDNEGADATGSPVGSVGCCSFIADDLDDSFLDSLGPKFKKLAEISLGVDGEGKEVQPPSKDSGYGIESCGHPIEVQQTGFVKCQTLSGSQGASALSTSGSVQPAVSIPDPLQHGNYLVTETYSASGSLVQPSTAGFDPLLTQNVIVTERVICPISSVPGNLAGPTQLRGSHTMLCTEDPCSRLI
* marks the source's active call; other numbers are inactive results; ? = inconclusive; nt = no result shown.

SMILES	NALP1 inh	PolyA inhibitor	NALP3 yeast inh	Arr AP2 block	ALR H2O2 inh	DSG3 Ab inh
O=C(NCCCN1CCN(CCCNC(=O)c2ccc3c(c2)OCO3)CC1)c1ccc2c(c1)OCO2	27.8*	12.4	5.4	22.7	-4.9	100.3
Cc1nnc(N2C(=O)C(O)=C(C(=O)c3ccco3)C2c2ccc(F)cc2)s1 (configuration not stated)	37.1	27.3	11.3	-5.6	70.9	109.9
CCc1ccc2c(c1)C(NC(C)=O)C(=O)N2CCN1CCOCC1 (configuration not stated)	21.7	1.5	1.3	-5.0	nt	100.0
Nc1nc(N2CCN(c3cccc(Cl)c3)CC2)n[nH]1	27.7	-1.9	-2.8	9.9	99.2*	95.0
O=C(O)CCCC(=O)Nc1ccn(-c2ccccc2)n1	-6.6	8.4	-3.5	8.6	3.7	98.7
Cc1cccc(C)c1NC(=O)CSc1nc(C2CC2)nc2ccccc12	21.2	-5.2	1.6	23.9	-7.8	119.0
Cc1ccc(N2CCN(C(=O)C3CCN(S(=O)(=O)c4cccc5nsnc45)CC3)CC2C)cc1 (configuration not stated)	nt	nt	nt	5.3	nt	102.0
CCOc1cc(/C=C(\C#N)C(N)=O)ccc1OS(=O)(=O)c1ccccc1	14.7	-5.2	9.8	1.7	97.9*	101.4
CCNC(=O)CSc1nnc(CN2CCCCCC2=O)n1-c1ccccn1	0.3	2.4	-3.9	2.3	-3.5	104.3
O=C(CSc1nc2sc3c(c2c(=O)n1-c1ccccc1)CCCC3)NCc1ccco1	24.3	-4.4	18.9	22.8	nt	97.7
CCNC(=O)CP(=O)(c1ccccc1)c1ccccc1	3.8	-8.4	16.6	26.9	-10.3	73.1*
COc1ccccc1N1C(=O)CC(N2CCN(c3ccc(F)cc3)CC2)C1=O (configuration not stated)	-23.9	-2.5	18.6	1.2	96.8*	111.0
CCOc1cc(CNc2ccccc2SC)ccc1O	20.0	-19.1	15.1	nt	80.3*	nt
Cn1nc(-c2ccc(Cl)cc2)c2cc(C(=O)NCC3CCCO3)sc21 (configuration not stated)	-18.0	13.9	27.7	11.9	92.6*	102.2
O=C(O)CCSCC(=O)c1ccc2c(c1)OCCO2	0.8	-10.6	5.2	6.4	98.2*	108.2
S=c1[nH]nc(-c2cc3c(s2)-c2ccccc2CC3)o1	14.9	-22.4	-11.1	9.8	96.9*	100.5
Cc1ccccc1NC(=O)COC(=O)/C=C/c1cccc(C(F)(F)F)c1	18.9	-4.1	-6.7	2.5	nt	101.2
COc1cccc(CNC(=O)C2CCC(=O)N(CCc3cccc(F)c3)C2)c1 (configuration not stated)	17.4	4.0	9.1	28.7	-4.1	104.8
COc1ccc(-c2csc3ncnc(N4CCN(S(=O)(=O)c5ccc(C)cc5)CC4)c23)cc1	nt	-0.4	30.0	-0.1	-2.4	68.8*
Cc1ccc(S(=O)(=O)Nc2cccc3cccnc23)c([N+](=O)[O-])c1	-7.1	72.4*	33.5	35.4	-4.9	nt
O=C1c2ccccc2NC(c2ccc(O)c(O)c2)N1c1ccccc1Cl (configuration not stated)	nt	-3.3	2.8	-0.2	99.6*	109.0
COc1cc(/C(C)=N/NC(=O)C(O)(c2ccccc2)c2ccccc2)ccc1O	8.0	8.2	22.5	-8.8	98.4*	106.7
COc1ccc(N2CCN(C(=O)c3sc4nc(-c5ccc(F)cc5)cn4c3C)CC2)cc1	nt	3.3	14.3	5.6	-5.6	27.4*
CC(=O)c1cccc(OCC(=O)Nc2cccc(C(=O)Nc3c(C)n(C)n(-c4ccccc4)c3=O)c2)c1	nt	nt	-1.6	7.2	nt	nt
CCCCC(=O)NNC(=O)N1c2ccccc2Sc2ccccc21	6.7	-18.0	26.6	2.1	98.8*	100.4
SMILES	NALP1 inh	PolyA inhibitor	NALP3 yeast inh	Arr AP2 block	ALR H2O2 inh	DSG3 Ab inh
COc1ccccc1-c1nnc(Nc2nc3c(OC)cccc3s2)o1	-70.0	1.3	5.6	33.9	-1.8	88.1
C=C(C)CNC(=S)N/N=C/c1c(F)cccc1F	24.1	-8.2	20.8	32.6	3.3	102.5
NC(=O)c1cc2cc(Cl)ccc2o/c1=N/NC(=O)c1cccs1	-1.7	2.0	-3.8	-17.7	0.8	100.1
CC1(C)Oc2cc3oc(-c4cc(O)cc(O)c4)cc3cc2CC1O (configuration not stated)	nt	0.6	-0.3	-4.6	99.2*	105.1
O=c1[nH]c2cc(Cl)cc([N+](=O)[O-])c2c2ccc(Cl)cc12	nt	nt	nt	nt	nt	99.0
O=C(O)CCC(=O)/C=C/c1ccccc1	8.5	-4.7	14.1	13.5	2.4	101.5
COc1ccc(N(C(=O)c2ccccc2OC)C2C=CS(=O)(=O)C2)c(OC)c1 (configuration not stated)	-0.5	6.9	-5.2	0.4	-13.8	108.5
COC(=O)c1ccc(-c2nc3cc(N)ccc3o2)cc1	-62.9	12.3	21.1	1.4	95.2*	101.5
CC(C)N(CCO)C(=O)C(c1ccccc1)c1ccccc1	8.4	5.4	17.1	6.1	-0.3	103.2
CCN(CC)c1ccc(/C=N\N2CCN(Cc3ccc(C)cc3)CC2)cc1	-5.5	14.0	26.1	-3.0	97.9*	106.3
Cc1ccc2nc(NCCCO)[nH]c2c1	nt	-15.7	12.3	-4.3	97.2*	106.0
Cc1cc(C)cc(Oc2nc3ccccn3c(=O)c2/C=C(\C#N)C(=O)NC2CCS(=O)(=O)C2)c1 (configuration not stated)	nt	-3.3	2.0	9.3	35.2	96.4
O=S(=O)(C/C(=C/CO)S(=O)(=O)c1ccccc1)c1ccccc1	-6.6	-3.9	-3.0	8.9	98.6*	100.5
Cc1ccc(N2CCN(C(=O)CNS(=O)(=O)c3ccc(Br)s3)CC2C)cc1 (configuration not stated)	-5.7	8.9	-0.3	19.2	97.8*	103.8
COc1ccc(NC(=S)N2CCC(NC(=O)c3ccco3)CC2)cc1	4.7	5.3	11.0	5.7	-68.7	105.6
O=C(c1ccco1)N1CCN=C1SCc1ccccc1F	-27.8	7.1	16.1	6.0	95.4*	106.0
CC1(C)CC(=O)C=C(c2ccc(COC(=O)Cc3ccccc3)cc2)C1=O	nt	nt	nt	nt	nt	97.6
Cc1ccc(-n2nc3cc(C)c(NC(=S)NC(=O)/C=C/c4ccco4)cc3n2)cc1	20.4	-10.2	4.3	-2.6	85.9*	95.5
Cc1ccccc1-c1nc(CS(=O)CC(=O)NC2CC2)c(C)o1 (configuration not stated)	20.4	2.9	4.8	1.6	98.7*	104.1
S=c1[nH]nc(-c2cccnc2)n1C1CCCCC1	3.4	8.0	16.9	10.3	?	98.4
COc1ccc(Cc2noc(=O)[nH]2)cc1	nt	nt	nt	nt	nt	102.6
Cc1ccc(S(=O)(=O)N2CCCCC2)cc1NCC(=O)Nc1ccc(Br)cc1F	nt	nt	nt	nt	nt	101.7
COc1ccc(C(=O)N/N=C/c2ccc(N3CCOCC3)s2)cc1OC	nt	nt	12.0	-0.7	93.1*	103.3
COc1cc(C)ccc1OCc1cc(C(=O)NCCN2CCOCC2)no1	15.5	2.8	10.0	3.5	-2.9	101.2
Cc1[nH]c2ccccc2c1-c1nc2ccccc2[nH]1	-38.0	11.7	-0.2	10.1	89.3*	95.8
SMILES	NALP1 inh	PolyA inhibitor	NALP3 yeast inh	Arr AP2 block	ALR H2O2 inh	DSG3 Ab inh
COC(=O)/C=C/c1ccc(OC(=O)OC)c(OC(=O)OC)c1	16.7	3.8	nt	4.7	98.0*	nt
Cc1ccc2nc(-c3ccccc3N)[nH]c2c1	13.2	-1.8	42.4	-3.4	51.7	97.2
CC(=O)Nc1ccc(S[C@@H](CCN2CC[C@H](C(C)(C)C)CCC2=O)c2ccccc2)cc1	nt	nt	16.4	1.2	97.1*	99.3
Cc1ccc(/C=N/NC(=O)c2cc(C)oc2C)cc1	36.4*	14.1	20.5	32.6	-9.5	107.7
Cc1ccc(-c2n[nH]c(=S)n2/N=C/c2ccc(C(=O)O)cc2)cc1	-10.1	11.7	24.0	0.7	89.9*	93.2
CCc1noc(C)c1C(=O)Nc1ncc(C)s1	-31.2	-4.7	13.7	5.0	0.7	102.6

High-throughput results as filed in PubChem BioAssay.
